Measured values taken from ChEMBL document CHEMBL1156237, “Antiviral activity of benzimidazole derivatives. II. Antiviral activity of 2-phenylbenzimidazole derivatives” (Bioorg Med Chem, 2010).
The source made the active and inactive calls. How the calls were made is not given here.

test system: Bovine viral diarrhea virus 1; assay: Antiviral activity against Bovine viral diarrhea virus NADL infected in MDBK cells assessed as protection from virus-induced cytopathogenicity after 3 to 4 days by MTT method; format: functional, organism-based, Bovine viral diarrhea virus 1-NADL; settings: Bovine viral diarrhea virus isolates and strains, MDBK
Procedure, shortened: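 Cytopathogenicity protection assay. MDBK cells at 3 × 10^4/well, grown overnight to confluence. Infected with BVDV NADL at m.o.i. 0.01 in MEM-E with 0.5% inactivated FBS, 1 mM Na pyruvate and 1% kanamycin. Serial compound dilutions added after 1 h. After 3–4 days at 37 °C, viability read by MTT; EC50 is the concentration giving 50% protection.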

Compound | EC50 [µM]
COc1ccc(-c2nc3cc(C(F)(F)F)ccc3[nH]2)c([N+](=O)[O-])c1 | > 55
COc1ccc(-c2nc3cc(C(F)(F)F)ccc3[nH]2)cc1 | 1
COc1cc(-c2nc3cc(C(F)(F)F)ccc3[nH]2)cc(OC)c1OC | > 18
O=[N+]([O-])c1ccc(-c2nc3cc(C(F)(F)F)ccc3n2C23CC4CC(CC(C4)C2)C3)cc1 | > 100
COc1ccc(-c2nc3cc(Cl)c(Cl)cc3[nH]2)c([N+](=O)[O-])c1 | > 28

test system: Yellow fever virus; assay: Antiviral activity against Yellow fever virus 17D infected in BHK cells assessed as protection from virus-induced cytopathogenicity after 3 to 4 days by MTT method; format: functional, organism-based; settings: not given

Compound | EC50 [µM]
COc1ccc(-c2nc3cc(C(F)(F)F)ccc3[nH]2)c([N+](=O)[O-])c1 | > 100
COc1ccc(-c2nc3cc(C(F)(F)F)ccc3[nH]2)cc1 | > 100
COc1cc(-c2nc3cc(C(F)(F)F)ccc3[nH]2)cc(OC)c1OC | > 31
O=[N+]([O-])c1ccc(-c2nc3cc(C(F)(F)F)ccc3n2C23CC4CC(CC(C4)C2)C3)cc1 | > 100
COc1ccc(-c2nc3cc(Cl)c(Cl)cc3[nH]2)c([N+](=O)[O-])c1 | > 80

test system: Human alphaherpesvirus 1; assay: Antiviral activity against HSV1 KOS infected in african green monkey Vero cells after 3 days by plaque reduction assay; format: functional, organism-based; settings: Human alphaherpesvirus 1, KOS, 72 h
Procedure, shortened: (§1)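 Plaque reduction assay. Vero 76 cells at 2 × 10^5/well, grown overnight to confluence in D-MEM with 10% FBS. Infected 2 h with 50–100 PFU/well, unadsorbed virus removed. Overlay of D-MEM with 1% inactivated FBS and 0.75% methylcellulose, with or without serial compound dilutions. Incubated at 37 °C for 3 days (HSV-1 KOS, CVB-2 Ohio-1) or 5 days (RSV A2). Fixed and stained with crystal violet in 50% ethanol; plaques counted; EC50 by linear regression.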

Compound | EC50 [µM]
COc1ccc(-c2nc3cc(C(F)(F)F)ccc3[nH]2)c([N+](=O)[O-])c1 | > 20
COc1ccc(-c2nc3cc(C(F)(F)F)ccc3[nH]2)cc1 | > 15
COc1cc(-c2nc3cc(C(F)(F)F)ccc3[nH]2)cc(OC)c1OC | > 29
O=[N+]([O-])c1ccc(-c2nc3cc(C(F)(F)F)ccc3n2C23CC4CC(CC(C4)C2)C3)cc1 | > 100
COc1ccc(-c2nc3cc(Cl)c(Cl)cc3[nH]2)c([N+](=O)[O-])c1 | > 80

test system: Respiratory syncytial virus; assay: Antiviral activity against RSV A2 infected in african green monkey Vero cells after 5 days by plaque reduction assay; format: functional, organism-based; settings: human respiratory syncytial virus, A2, Vero, 120 h; procedure, shortened: as §1

Compound | EC50 [µM]
COc1ccc(-c2nc3cc(C(F)(F)F)ccc3[nH]2)c([N+](=O)[O-])c1 | > 20
COc1ccc(-c2nc3cc(C(F)(F)F)ccc3[nH]2)cc1 | > 15
COc1cc(-c2nc3cc(C(F)(F)F)ccc3[nH]2)cc(OC)c1OC | > 29
O=[N+]([O-])c1ccc(-c2nc3cc(C(F)(F)F)ccc3n2C23CC4CC(CC(C4)C2)C3)cc1 | > 100
COc1ccc(-c2nc3cc(Cl)c(Cl)cc3[nH]2)c([N+](=O)[O-])c1 | > 80

test system: Vaccinia virus; assay: Antiviral activity against Vaccinia virus Elstree-Lister infected in african green monkey Vero cells after 3 days by plaque reduction assay; format: functional, organism-based; settings: Orthopoxvirus vaccinia, 72 h

Compound | EC50 [µM]
COc1ccc(-c2nc3cc(C(F)(F)F)ccc3[nH]2)c([N+](=O)[O-])c1 | > 20
COc1ccc(-c2nc3cc(C(F)(F)F)ccc3[nH]2)cc1 | > 15
COc1cc(-c2nc3cc(C(F)(F)F)ccc3[nH]2)cc(OC)c1OC | > 29
O=[N+]([O-])c1ccc(-c2nc3cc(C(F)(F)F)ccc3n2C23CC4CC(CC(C4)C2)C3)cc1 | > 100
COc1ccc(-c2nc3cc(Cl)c(Cl)cc3[nH]2)c([N+](=O)[O-])c1 | > 80

test system: Human immunodeficiency virus 1; assay: Antiviral activity against HIV1 3B infected in human MT4 cells assessed as protection from virus-induced cytopathogenicity after 4 days by MTT method; format: functional, organism-based; settings: not given
Procedure, shortened: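 MT-4 cells, 1 × 10^4/well in RPMI with or without serial compound dilutions, infected with HIV-1 IIIB, 100 CCID50 (m.o.i. 0.01). Protection from virus-induced cytopathogenicity read by MTT.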

Compound | Activity
COc1ccc(-c2nc3cc(C(F)(F)F)ccc3[nH]2)c([N+](=O)[O-])c1 | inactive
COc1ccc(-c2nc3cc(C(F)(F)F)ccc3[nH]2)cc1 | inactive
COc1cc(-c2nc3cc(C(F)(F)F)ccc3[nH]2)cc(OC)c1OC | inactive
O=[N+]([O-])c1ccc(-c2nc3cc(C(F)(F)F)ccc3n2C23CC4CC(CC(C4)C2)C3)cc1 | inactive
COc1ccc(-c2nc3cc(Cl)c(Cl)cc3[nH]2)c([N+](=O)[O-])c1 | inactive

test system: Poliovirus 1; assay: Antiviral activity against Polio virus type1 Sabin strain Chat infected in african green monkey Vero cells after 2 days by plaque reduction assay; format: functional, organism-based, Human poliovirus 1 strain Sabin; settings: Enterovirus C, 48 h

Compound | EC50 [µM]
COc1ccc(-c2nc3cc(C(F)(F)F)ccc3[nH]2)c([N+](=O)[O-])c1 | > 20
COc1ccc(-c2nc3cc(C(F)(F)F)ccc3[nH]2)cc1 | > 15
COc1cc(-c2nc3cc(C(F)(F)F)ccc3[nH]2)cc(OC)c1OC | > 29
O=[N+]([O-])c1ccc(-c2nc3cc(C(F)(F)F)ccc3n2C23CC4CC(CC(C4)C2)C3)cc1 | > 100
COc1ccc(-c2nc3cc(Cl)c(Cl)cc3[nH]2)c([N+](=O)[O-])c1 | > 80

test system: not listed separately; assay: Cytotoxicity against BHK cells after 48 to 96 hrs by MTT assay; format: cell-based, Mesocricetus auratus; settings: hamster
Procedure, shortened: (§2)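 Cell seeding: MDBK at 6 × 10^5 cells/mL in MEM-E with 10% horse serum and 1 mM Na pyruvate; BHK at 1 × 10^6 cells/mL in MEM-E with 10% FBS. Serial compound dilutions, 37 °C, 5% CO2. Viability of mock-infected cells by MTT after 48–96 h; CC50 is the concentration reducing viability by 50%.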

Compound | CC50 [µM]
COc1ccc(-c2nc3cc(C(F)(F)F)ccc3[nH]2)c([N+](=O)[O-])c1 | 100
COc1ccc(-c2nc3cc(C(F)(F)F)ccc3[nH]2)cc1 | > 100
COc1cc(-c2nc3cc(C(F)(F)F)ccc3[nH]2)cc(OC)c1OC | 31
O=[N+]([O-])c1ccc(-c2nc3cc(C(F)(F)F)ccc3n2C23CC4CC(CC(C4)C2)C3)cc1 | > 100
COc1ccc(-c2nc3cc(Cl)c(Cl)cc3[nH]2)c([N+](=O)[O-])c1 | 80

test system: not listed separately; assay: Cytotoxicity against african green monkey Vero cells; format: cell-based; settings: chlorocebus sabaeus
Procedure, shortened: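 Vero 76 monolayers exposed to serial compound dilutions, run in parallel on the same 24-well plates as the plaque-reduction assays. CC50 is the concentration reducing viability of mock-infected cells by 50%.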

Compound | CC50 [µM]
COc1ccc(-c2nc3cc(C(F)(F)F)ccc3[nH]2)c([N+](=O)[O-])c1 | 20
COc1ccc(-c2nc3cc(C(F)(F)F)ccc3[nH]2)cc1 | 15
COc1cc(-c2nc3cc(C(F)(F)F)ccc3[nH]2)cc(OC)c1OC | 29
O=[N+]([O-])c1ccc(-c2nc3cc(C(F)(F)F)ccc3n2C23CC4CC(CC(C4)C2)C3)cc1 | > 100
COc1ccc(-c2nc3cc(Cl)c(Cl)cc3[nH]2)c([N+](=O)[O-])c1 | 80

test system: not listed separately; assay: Cytotoxicity against human MT4 cells after 96 hrs by MTT assay; format: cell-based; settings: MT4 cells
Procedure, shortened: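 Exponentially growing MT-4 cells at 1 × 10^5 cells/mL in RPMI-1640 with 10% FCS, exposed to serial compound dilutions at 37 °C, 5% CO2. Viability by MTT after 96 h; CC50 is the concentration reducing viability of mock-infected cells by 50%.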

Compound | CC50 at 96 h [µM]
COc1ccc(-c2nc3cc(C(F)(F)F)ccc3[nH]2)c([N+](=O)[O-])c1 | 85
COc1ccc(-c2nc3cc(C(F)(F)F)ccc3[nH]2)cc1 | 2
COc1cc(-c2nc3cc(C(F)(F)F)ccc3[nH]2)cc(OC)c1OC | 4
O=[N+]([O-])c1ccc(-c2nc3cc(C(F)(F)F)ccc3n2C23CC4CC(CC(C4)C2)C3)cc1 | ≥ 100
COc1ccc(-c2nc3cc(Cl)c(Cl)cc3[nH]2)c([N+](=O)[O-])c1 | 2

test system: Coxsackievirus B2; assay: Antiviral activity against Human coxsackievirus B2 Ohio-1 infected in african green monkey Vero cells after 3 days by plaque reduction assay; format: functional, organism-based, Coxsackievirus B2 (strain Ohio-1); settings: Enterovirus B, Vero, 72 h; procedure, shortened: as §1

Compound | EC50 [µM]
COc1ccc(-c2nc3cc(C(F)(F)F)ccc3[nH]2)c([N+](=O)[O-])c1 | > 20
COc1ccc(-c2nc3cc(C(F)(F)F)ccc3[nH]2)cc1 | 7
COc1cc(-c2nc3cc(C(F)(F)F)ccc3[nH]2)cc(OC)c1OC | 11
O=[N+]([O-])c1ccc(-c2nc3cc(C(F)(F)F)ccc3n2C23CC4CC(CC(C4)C2)C3)cc1 | > 100
COc1ccc(-c2nc3cc(Cl)c(Cl)cc3[nH]2)c([N+](=O)[O-])c1 | > 80

test system: not listed separately; assay: Cytotoxicity against MDBK cells after 48 to 96 hrs by MTT assay; format: cell-based, Bos taurus; settings: cattle, MDBK cells; procedure, shortened: as §2

Compound | CC50 [µM]
COc1ccc(-c2nc3cc(C(F)(F)F)ccc3[nH]2)c([N+](=O)[O-])c1 | 55
COc1ccc(-c2nc3cc(C(F)(F)F)ccc3[nH]2)cc1 | > 100
COc1cc(-c2nc3cc(C(F)(F)F)ccc3[nH]2)cc(OC)c1OC | 18
O=[N+]([O-])c1ccc(-c2nc3cc(C(F)(F)F)ccc3n2C23CC4CC(CC(C4)C2)C3)cc1 | > 100
COc1ccc(-c2nc3cc(Cl)c(Cl)cc3[nH]2)c([N+](=O)[O-])c1 | 28

test system: Vesicular stomatitis virus; assay: Antiviral activity against VSV Indiana lab infected in african green monkey Vero cells after 2 days by plaque reduction assay; format: functional, organism-based; settings: not given

Compound | Activity
COc1ccc(-c2nc3cc(C(F)(F)F)ccc3[nH]2)c([N+](=O)[O-])c1 | inactive
COc1ccc(-c2nc3cc(C(F)(F)F)ccc3[nH]2)cc1 | inactive
COc1cc(-c2nc3cc(C(F)(F)F)ccc3[nH]2)cc(OC)c1OC | inactive
O=[N+]([O-])c1ccc(-c2nc3cc(C(F)(F)F)ccc3n2C23CC4CC(CC(C4)C2)C3)cc1 | inactive
COc1ccc(-c2nc3cc(Cl)c(Cl)cc3[nH]2)c([N+](=O)[O-])c1 | inactive
